Measurements reported in ChEMBL document CHEMBL2311475, “Highly solvatochromic fluorescent naphthalimides: design, synthesis, photophysical properties and fluorescence switch-on sensing of ct-DNA” (Bioorg Med Chem Lett, 2013).
Active and inactive are the calls of the source. The calls are words filed in the database; no cut-off is given here.

How the values were obtained:
Format in all cases: nucleic-acid assay
Conditions in all cases: Bos taurus
DNA [1] = test: Binding affinity to calf thymus DNA assessed melting temperature at 1:1 compound:DNA ratio by thermal denaturation assay (reference value: 65.83 degC)
DNA [2] = test: Binding affinity to calf thymus DNA at 30 uM by fluorescence titration method
In short: (§1)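 Fluorescence titration: probe held at 30 μM in aqueous phosphate buffer, pH 7.0, at room temperature, with increasing concentrations of ct-DNA added. Emission spectra were recorded at each step.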

DNA [3] = test: Binding affinity to calf thymus DNA at 1:0.67 to 1:2 DNA:compound ratio by UV-Vis spectrophotometric analysis
In short: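 Absorption spectra of the probe were recorded in aqueous phosphate buffer, pH 7.0, while ct-DNA was added gradually. Shifts in band position and changes in intensity were followed.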

DNA [4] = test: Displacement of ethidium bromide from calf thymus DNA at 3.5 to 75 uM by fluorescence spectrophotometric analysis
DNA [5] = test: Binding affinity to calf thymus DNA assessed melting temperature at 1:0.5 compound:DNA ratio by thermal denaturation assay (reference value: 65.83 degC)
DNA [6] = test: Binding affinity to calf thymus DNA at 30 uM by in presence of increasing concentration of DNA by Benesi-Hildebrand plot analysis
DNA [7] = test: Binding affinity to calf thymus DNA assessed melting temperature at 1:1.5 compound:DNA ratio by thermal denaturation assay (reference value: 65.83 degC)
DNA [8] = test: Binding affinity to calf thymus DNA assessed melting temperature at 2:1 compound:DNA ratio by thermal denaturation assay (reference value: 65.83 degC)
DNA [9] = test: Binding affinity to calf thymus DNA at 1:1 compound:DNA ratio by fluorescence titration method; in short: as §1

| Tm (DNA [1]) [°C] | Activity (DNA [2]) | Activity (DNA [3]) | Activity (DNA [4]) | Tm (DNA [5]) [°C] | K (DNA [6]) [×10⁴ /M] | Tm (DNA [7]) [°C] | Tm (DNA [8]) [°C] | Activity (DNA [9]) | SMILES |
| --- | --- | --- | --- | --- | --- | --- | --- | --- | --- |
| 64.9 | Active | inactive | inactive | 65.6 | 3.98 | 64.3 | 63.2 |  | C#CCN1C(=O)c2cccc3c(C#Cc4ccc(C#N)cc4)ccc(c23)C1=O |
|  |  | inactive | inactive |  |  |  |  | Active | C#CCN1C(=O)c2cccc3c(C#Cc4ccc(N(C)C)cc4)ccc(c23)C1=O |
